# Laboratory results published in paper PMC6097893 (Cell chemical biology, 2018).
# What was measured:
# ZIKV PF13-251013-18 = assay: Viral infectivity assay; assay type: cell-based, Zika virus; settings: read-out: IC90 against ZIKV PF13-251013-18, Vero cells
# [1] = system: DENV2 NGC E-M196V mutant virus; assay: Viral infectivity assay; assay type: cell-based, dengue virus serotype 2; settings: versus DENV2 NGC wildtype
# In short: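 DENV2 inoculum in EBSS at MOI 1 pre-incubated with test compound over a concentration series, 45 min at 37 °C. The mixture was added to cell monolayers for 1 h at 37 °C, then washed off with PBS. Inhibitor-free medium was added for 24 h (single cycle). Supernatant yield was titred by plaque assay on BHK-21 cells with CMC overlay, 4.5 days, crystal violet.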
# DENV2 sE Q271E = DENV2 sE Q271E (Dengue virus type 2, UniProt P14340, Q551E); assay: Biolayer interferometry, DENV2 sE Q271E; assay type: binding, dengue virus serotype 2; settings: versus wildtype sE
# DENV2 sE-M196V = DENV2 sE-M196V (Dengue virus type 2, UniProt P14340, M476V); assay: Biolayer interferometry, DENV2 sE-M196V; assay type: binding, dengue virus serotype 2; settings: versus wildtype sE
compound,measurement,setting,value
NC(=O)c1cccc(-c2cc(Nc3ccc(OC(F)(F)F)cc3)ncn2)c1 [GNF-2],IC90,ZIKV PF13-251013-18,107 µM
same,Sensitivity of DENV2 E-M196V virus to compound,[1],Reduced sensitivity
same,Effect of Q271E substitution on binding,DENV2 sE Q271E,affinity comparable to wildtype
same,Effect of M196V mutation on binding,DENV2 sE-M196V,more significantly affected
